Common to all, as to type: functional
For assay [1], the system named is Pseudomonas aeruginosa. In words: Potentiation of minocycline-induced antimicrobial activity against MDR/XDR Pseudomonas aeruginosa isolate 101243 devoid of GyrA Thr83Ile mutant assessed as minocycline MIC80 incubated for 18 hrs by broth microdilution method (reference value: 32 microg/ml). As to conditions: isolate 101243, 18 h. (In broth dilution the organism is exposed to a series of concentrations in liquid medium.)

In assay [2] the test system is Pseudomonas aeruginosa. The assay is described as follows: Potentiation of rifampicin-induced antibacterial activity against wild type Pseudomonas aeruginosa PAO1 assessed as fold reduction in rifampicin MIC at 7.5 uM incubated for 18 hrs by broth microdilution method. The method in brief:
(§1)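 CLSI broth microdilution. Overnight cultures were set to 0.5 McFarland in saline, diluted 1:50 in Mueller-Hinton broth to a final 5 × 10^5 CFU/mL, and incubated 18 h at 37 °C against 2-fold antibiotic dilutions. A fixed adjuvant level was present throughout. MIC = lowest concentration with no visible turbidity, confirmed at 590 nm. Potentiation = fold drop in antibiotic MIC versus antibiotic alone.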

For assay [3], the system named is Acinetobacter baumannii. The assay is described as follows: Antimicrobial activity against multidrug-resistant Acinetobacter baumannii 110193 incubated for 18 hrs by broth dilution method. The settings on record: Acinetobacter baumannii, 110193, 18 h. Summed up: (§2)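 Broth microdilution per CLSI: overnight cultures set to 0.5 McFarland in saline, diluted 1:50 in Mueller-Hinton broth to a final 5 × 10^5 CFU/mL, added to 2-fold serial dilutions, incubated 18 h at 37 °C; MIC is the lowest concentration without visible turbidity, confirmed at 590 nm.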

Assay [4] relates to Pseudomonas aeruginosa. In words: Potentiation of ciprofloxacin-induced antibacterial activity against MDR/XDR Pseudomonas aeruginosa isolate PA259-96918 harboring GyrA T83I mutant assessed as fold reduction in ciprofloxacin MIC at 7.5 uM incubated for 18 hrs by broth microdilution method.
In assay [5] the test system is Pseudomonas aeruginosa. The assay is described as follows: Potentiation of minocycline-induced antimicrobial activity against MDR/XDR Pseudomonas aeruginosa isolate PA262-101856 harboring GyrA Thr83Ile mutant assessed as minocycline MIC80 incubated for 18 hrs by broth microdilution method (reference value: 32 microg/ml). As to conditions: isolate PA262-101856, 18 h.

Assay [6] concerns Pseudomonas aeruginosa. In words: Potentiation of moxifloxacin-induced antibacterial activity against MDR/XDR Pseudomonas aeruginosa isolate PA259-96918 harboring GyrA T83I mutant assessed as fold reduction in moxifloxacin MIC at 7.5 uM incubated for 18 hrs by broth microdilution method. Summed up:
as §1

Assay [7] has as its system Pseudomonas aeruginosa. The assay is described as follows: Potentiation of minocycline-induced antibacterial activity against MDR/XDR Pseudomonas aeruginosa isolate 101243 devoid of GyrA T83I mutant assessed as fold reduction in minocycline MIC at 7.5 uM incubated for 18 hrs by broth microdilution method.
Assay [8] deals with Pseudomonas aeruginosa. The assay is described as follows: Potentiation of rifampicin-induced antimicrobial activity against MDR/XDR Pseudomonas aeruginosa isolate 101885 harboring GyrA Thr83Ile mutant assessed as rifampicin MIC80 incubated for 18 hrs by broth microdilution method (reference value: 16 microg/ml). As to conditions: isolate 101885, 18 h.
Assay [9] has as its system Pseudomonas aeruginosa. In words: Potentiation of minocycline-induced antimicrobial activity against MDR/XDR Pseudomonas aeruginosa isolate PA259-96918 harboring GyrA Thr83Ile mutant assessed as minocycline MIC80 incubated for 18 hrs by broth microdilution method (reference value: 32 microg/ml). The settings on record: isolate PA259-96918, 18 h.
Assay [10] relates to Acinetobacter baumannii. In words: Antimicrobial activity against multidrug-resistant Acinetobacter baumannii AB027 incubated for 18 hrs by broth dilution method. The settings on record: AB027, 18 h. The method in brief: as §2
In assay [11] the test system is Pseudomonas aeruginosa. In words: Potentiation of rifampicin-induced antibacterial activity against MDR/XDR Pseudomonas aeruginosa isolate 91433 devoid of GyrA T83I mutant assessed as fold reduction in rifampicin MIC at 7.5 uM incubated for 18 hrs by broth microdilution method. Summed up:
as §1

Assay [12] has as its system Pseudomonas aeruginosa. In words: Potentiation of minocycline-induced antimicrobial activity against MDR/XDR Pseudomonas aeruginosa isolate 91433 devoid of GyrA Thr83Ile mutant assessed as minocycline MIC50 incubated for 18 hrs by broth microdilution method (reference value: 16 microg/ml). The settings on record: isolate 91433, 18 h.
For assay [13], the system named is Pseudomonas aeruginosa. The assay is described as follows: Potentiation of minocycline-induced antimicrobial activity against MDR/XDR Pseudomonas aeruginosa isolate 101885 harboring GyrA Thr83Ile mutant assessed as minocycline MIC80 incubated for 18 hrs by broth microdilution method (reference value: 32 microg/ml). The settings on record: isolate 101885, 18 h.

For assay [14], the system named is Pseudomonas aeruginosa. The assay is described as follows: Potentiation of minocycline-induced antimicrobial activity against MDR/XDR Pseudomonas aeruginosa isolate PA259-96918 harboring GyrA Thr83Ile mutant assessed as minocycline MIC50 incubated for 18 hrs by broth microdilution method (reference value: 16 microg/ml). The settings on record: isolate PA259-96918, 18 h.

Assay [15] concerns Pseudomonas aeruginosa. The assay is described as follows: Potentiation of minocycline-induced antimicrobial activity against MDR/XDR Pseudomonas aeruginosa isolate 101243 devoid of GyrA Thr83Ile mutant assessed as minocycline MIC50 incubated for 18 hrs by broth microdilution method (reference value: 16 microg/ml). As to conditions: isolate 101243, 18 h.
The test system of assay [16] is Klebsiella pneumoniae. In words: Synergistic antibacterial activity against Klebsiella pneumoniae 113254 assessed as fractional inhibitory concentration index in presence of rifampicin incubated for 18 hrs by broth dilution method. Summed up: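 Checkerboard titration of the adjuvant against the antibiotic, run under the CLSI microdilution conditions (MHB, 5 × 10^5 CFU/mL, 18 h, 37 °C). Each agent's FIC is its MIC in combination divided by its MIC alone; FICI is the sum of the two FICs. FICI ≤0.5 was read as synergy, >0.5–4.0 as no interaction, and >4.0 as antagonism.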

In assay [17] the test system is Acinetobacter baumannii. The assay is described as follows: Synergistic antibacterial activity against multidrug-resistant Acinetobacter baumannii AB110193 assessed as fractional inhibitory concentration index in presence of rifampicin incubated for 18 hrs by broth dilution method.
Assay [18] has as its system Klebsiella pneumoniae. In words: Potentiation of rifampicin-induced antibacterial activity against Klebsiella pneumoniae 113250 assessed as fold reduction in rifampicin MIC at 4.1 uM incubated for 18 hrs by broth dilution method. The method in brief:
(§3)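 Antibiotic MIC determined by CLSI broth microdilution (MHB, 5 × 10^5 CFU/mL, 18 h, 37 °C), once alone and once with a fixed concentration of the adjuvant. Potentiation is the ratio of the antibiotic MIC alone to its MIC in the presence of the adjuvant.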

For assay [19], the system named is Acinetobacter baumannii. The assay is described as follows: Synergistic antibacterial activity against multidrug-resistant Acinetobacter baumannii AB92247 assessed as fractional inhibitory concentration index in presence of minocycline incubated for 18 hrs by broth dilution method.
In assay [20] the test system is Escherichia coli. The assay is described as follows: Potentiation of rifampicin-induced antibacterial activity against Escherichia coli ATCC 25922 assessed as fold reduction in rifampicin MIC at 2.0 uM incubated for 18 hrs by broth dilution method. Summed up: as §3
Assay [21] deals with Klebsiella pneumoniae. The assay is described as follows: Potentiation of minocycline-induced antibacterial activity against Klebsiella pneumoniae 113250 assessed as fold reduction in minocycline MIC at 4.1 uM incubated for 18 hrs by broth dilution method. Summed up: as §3
Assay [22] relates to Acinetobacter baumannii. In words: Synergistic antibacterial activity against multidrug-resistant Acinetobacter baumannii ATCC 17978 assessed as fractional inhibitory concentration index in presence of rifampicin incubated for 18 hrs by broth dilution method.
Assay [23] has as its system Pseudomonas aeruginosa. The assay is described as follows: Potentiation of rifampicin-induced antibacterial activity against MDR/XDR Pseudomonas aeruginosa isolate 101885 harboring GyrA T83I mutant assessed as fold reduction in rifampicin MIC at 9 uM incubated for 18 hrs by broth microdilution method. Summed up: as §1
Assay [24] deals with Pseudomonas aeruginosa. In words: Potentiation of ciprofloxacin-induced antibacterial activity against MDR/XDR Pseudomonas aeruginosa isolate PA262-101856 harboring GyrA T83I mutant assessed as fold reduction in ciprofloxacin MIC at 9 uM incubated for 18 hrs by broth microdilution method.

Where only a bound is given, the exact number is not on record here.

The term MIC80 denotes an inhibitory concentration at the 80% level, which refers to growth in some studies and to a panel of isolates in others. A word on the MIC: it is the least concentration at which growth counts as inhibited. A lower MIC goes with a more susceptible organism. What is called MIC50 is the lowest concentration that inhibits either 50% of growth or 50% of the strains tested, depending on the study. Regarding `COc1c(N2C[C@@H]3CCCN(CCCCCCCCCCCCO[C@@H]4[C@@H](O)[C@H](N)C[C@H](N)[C@H]4O[C@H]4O[C@H](CN)[C@@H](O)C[C@H]4N)[C@@H]3C2)c(F)cc2c(=O)c(C(=O)O)cn(C3CC3)c12.Cl.Cl.Cl.Cl.Cl`, the MIC80 in [1] stood at 1 µg/mL; in assay [5] it was 1 µg/mL; in assay [8], 0.13 µg/mL; in assay [9] it was 1 µg/mL; in assay [13], 1 µg/mL. Also, the “fold change (FC)” value in [2] is “>=256”; in assay [4] it was 4; in assay [6] it was 16; in [7], 16; in assay [11] it was 128. The MIC in [3] and in [10] was above 256 µg/mL throughout. The MIC50 in [12], in [14] and in [15] was 0.5 µg/mL throughout.
For the compound `Cl.Cl.Cl.Cl.Cl.NC[C@H]1O[C@H](O[C@H]2[C@H](OCCCCCCCCCCCCN3CCN(c4cc5c(cc4F)c(=O)c(C(=O)O)cn5C4CC4)CC3)[C@@H](O)[C@H](N)C[C@@H]2N)[C@H](N)C[C@@H]1O`, the “fractional inhibitory concentration index (FICI)” value in [16] is on record as 0.047; in [17] it was 0.016 - 0.031; in assay [19], 0.531; in assay [22], 0.016. In addition, the “fold change (FC)” value was determined as 128 in [18], 128 in assay [20] and 2 in [21].
For `Cl.Cl.Cl.Cl.Cl.Cl.NC[C@H]1O[C@H](O[C@H]2[C@H](OCCCCCCCCCCN3CCN(Cc4cccc5ccccc45)CC3)[C@@H](O)[C@H](N)C[C@@H]2N)[C@H](N)C[C@@H]1O`, the “fold change (FC)” value is on record as 128 in assay [23] and 8 in assay [24].

(Values after ChEMBL document CHEMBL4354800, “Amphiphilic nebramine-based hybrids Rescue legacy antibiotics from intrinsic resistance in multidrug-resistant Gram-negative bacilli” (Eur J Med Chem, 2019).)
